Laboratory results from ChEMBL document CHEMBL2034829, “Truncated phosphonated C-1'-branched N,O-nucleosides: a new class of antiviral agents” (Bioorg Med Chem, 2012).
Activity calls are given as the source filed them. The rule behind the calls is not given here.

How the values were obtained:
[1] = test system: Human T-cell leukemia virus type I; assay: Antiviral activity against HTLV1 infected in PBMC assessed as decrease in viral core protein p19 production; format: functional, organism-based
Summary of the method: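 PBMC co-cultivated with a chronically HTLV-1-infected cell line, with test compounds present; infection measured as production of viral core protein p19.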

[2] = test system: Human immunodeficiency virus 1; assay: Antiviral activity against HIV1 infected in CEM cells after 72 hrs by GFP reporter gene assay; format: functional, organism-based; conditions: for Activity: CCRF-CEM; for IC50: Human immunodeficiency virus 1, CCRF-CEM
Summary of the method: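 CEM T cells carrying an HIV-1 LTR-driven GFP plasmid; 5 × 10^5 cells infected 2 h in 100 µl with supernatant of chronically HIV-infected H9 cells (20 ng/mL p24 equivalent) with compounds at 1000, 100, 10, 1 µM; medium then added, 72 h culture; inhibition scored by GFP expression; IC50 = concentration inhibiting 50% infection; zidovudine internal positive control.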

[3] = Cytotoxicity against human MOLT3 cells by MTS assay; format: cell-based; conditions: MOLT-3 cells
Summary of the method: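 MOLT-3 cells (1 × 10^4) seeded with or without compounds at 1000 to 1 µM. Metabolic activity read colorimetrically as MTS formazan formation. CC50 is the concentration giving 50% inhibition of metabolic activity.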

[4] = Selectivity index, ratio of CC50 for human MOLT3 cells to IC50 for HIV1; format: functional, MOLT-3
Summary of the method: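 SI = CC50/IC50. CC50 from MTS formazan colorimetric assay: 1 × 10^4 MOLT-3 cells with or without compounds at 1000 to 1 µM, concentration reducing metabolic activity 50%. IC50 from CEM-GFP HIV-1 infection (2 h exposure with compounds at 1000–1 µM, 72 h culture, GFP read-out).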

[5] = Ratio of compound CC50 to AZT CC50 for human MOLT3 cells; format: cell-based; conditions: MOLT-3 cells
[6] = test system: Human immunodeficiency virus 1; assay: Ratio of AZT IC50 to compound IC50 for HIV1; format: functional

SMILES | Activity [1] | Activity [2] | CC50 [3] [µM] | Ratio CC50/IC50 [4] | IC50 [2] [µM] | selectivity ratio [5] | Ratio IC50 [6]
CCOC(=O)[C@]1(n2cc(C)c(=O)[nH]c2=O)C[C@H](P(=O)(OCC)OCC)N(C)O1 (racemic) | inactive | inactive | – | – | – | – | –
CCOC(=O)[C@]1(n2ccc(NC(C)=O)nc2=O)C[C@H](P(=O)(OCC)OCC)N(C)O1 (racemic) | inactive | inactive | – | – | – | – | –
Cc1cn([C@H]2C[C@H](N=[N+]=[N-])[C@@H](CO)O2)c(=O)[nH]c1=O [ZIDOVUDINE] | – | – | 12.1 | 1.57 | 7.7 | – | –
CCOC(=O)[C@]1(n2cc(F)c(=O)[nH]c2=O)C[C@H](P(=O)(OCC)OCC)N(C)O1 (racemic) | inactive | inactive | – | – | – | – | –
CCOC(=O)[C@@]1(n2ccc(N)nc2=O)C[C@H](P(=O)(OCC)OCC)N(C)O1 (racemic) | inactive | – | > 1000 | 7.02 | 180 | – | –
CCOC(=O)[C@@]1(n2cc(F)c(=O)[nH]c2=O)C[C@H](P(=O)(OCC)OCC)N(C)O1 (racemic) | inactive | – | > 1000 | 4.5 | 220 | 83 | 28
CCOC(=O)[C@@]1(n2ccc(NC(C)=O)nc2=O)C[C@H](P(=O)(OCC)OCC)N(C)O1 (racemic) | inactive | – | > 1000 | – | > 1000 | – | –
CCOC(=O)[C@@]1(n2ccc(=O)[nH]c2=O)C[C@H](P(=O)(OCC)OCC)N(C)O1 (racemic) | inactive | – | > 1000 | 7.57 | 132 | 83 | 28
CCOC(=O)[C@]1(n2ccc(=O)[nH]c2=O)C[C@H](P(=O)(OCC)OCC)N(C)O1 (relative stereo) | inactive | inactive | – | – | – | – | –
CCOC(=O)[C@@]1(n2cc(C)c(=O)[nH]c2=O)C[C@H](P(=O)(OCC)OCC)N(C)O1 (racemic) | inactive | – | > 1000 | – | > 1000 | – | –
